The test system of test [1] is DU-145. Briefly: Antiproliferative activity against human DU145 cells after 96 hrs by WST1 assay. In kind it is functional. The following applies: DU-145, 96 h. The gist of the method:
(§1)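 Cells kept in RPMI-1640 with 10% FBS, penicillin and streptomycin at 37 °C in 5% CO2. Seeded at 5000 cells/well, exposed to 10^-9-10^-4 M compound or vehicle for 96 h. Live cells counted by WST-1 and viability expressed as % of mean control, from which GI50 was calculated. Triplicate experiments.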

Test [2] concerns MDA-MB-231. Briefly: Antiproliferative activity against human MDA-MB-231 cells after 96 hrs by WST1 assay. In kind it is functional. To be noted: MDA-MB-231, 96 h. In short, it runs like this:
as §1

A further test addresses T1, Steryl-sulfatase (Homo sapiens, UniProt P08842).
T1 sequence (P08842 whole entry): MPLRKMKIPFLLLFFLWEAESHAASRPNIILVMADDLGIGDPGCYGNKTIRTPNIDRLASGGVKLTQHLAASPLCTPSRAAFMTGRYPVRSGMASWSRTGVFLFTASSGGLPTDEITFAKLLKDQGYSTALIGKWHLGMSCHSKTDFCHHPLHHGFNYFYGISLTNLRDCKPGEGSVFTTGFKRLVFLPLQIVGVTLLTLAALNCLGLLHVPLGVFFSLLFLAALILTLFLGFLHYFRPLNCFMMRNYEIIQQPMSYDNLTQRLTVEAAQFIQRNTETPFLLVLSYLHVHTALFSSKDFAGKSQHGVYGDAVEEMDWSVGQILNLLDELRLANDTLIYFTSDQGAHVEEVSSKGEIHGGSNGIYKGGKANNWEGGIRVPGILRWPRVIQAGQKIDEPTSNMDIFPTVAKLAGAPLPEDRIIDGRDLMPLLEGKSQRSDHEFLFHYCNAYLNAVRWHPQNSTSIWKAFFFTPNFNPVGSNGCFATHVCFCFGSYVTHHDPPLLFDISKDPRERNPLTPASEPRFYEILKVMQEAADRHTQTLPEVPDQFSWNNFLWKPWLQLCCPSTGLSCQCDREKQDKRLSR
Briefly: Inhibition of steroid sulfatase in placental microsomes. Details: species or system Placenta. In short, it runs like this:
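Radiometric assay of STS activity in placental microsomes: conversion of tritiated estradiol-3-sulfate to estradiol is measured.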

Another test concerns MCF7. Briefly: Antiproliferative activity against human MCF7 cells by WST1 assay. In kind it is functional.
Test [3] concerns MDA-MB-231. Briefly: Antitumor activity against human MDA-MB-231 cells xenografted athymic mouse at 90 mg/kg, po thrice a week for 4 weeks. In kind it is functional, organism-based. Details: dose 90 mg/kg. The gist of the method:
(§2)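 Female NCr-nude mice, 6-8 weeks old, bearing MDA-MB-231 xenografts, dosed orally in THF/PG vehicle from day 10. Schedules: 60 mg/kg daily for 28 d (to day 38), 90 mg/kg Mon/Wed/Fri × 4 (to day 36), or 200 mg/kg weekly × 4 (to day 32). Tumor volume was (w² × l)/2; one-way ANOVA against control.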

The subject of test [4] is DU-145. As to the kind of experiment: Antitumor activity against human DU145 cells xenografted athymic mouse at 40 mg/kg/day, po after 25 days. In kind it is functional. The gist of the method:
(§3)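 Male NCr-nude mice, 6-8 weeks old, implanted s.c. in the flank with 5 × 10⁶ DU145 cells; treatment began once tumors reached about 50-100 mm³. Dosed orally at 10, 20 or 40 mg/kg once daily for 28 d. Tumor volume was (w² × l)/2 and inhibition read after 25 days of treatment (day 35).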

For test [5], the system named is DU-145. Briefly: Antitumor activity against human DU145 cells xenografted athymic mouse at 20 mg/kg/day, po after 25 days. In kind it is functional. The gist of the method: as §3
Test [6] relates to MDA-MB-231. Briefly: Antitumor activity against human MDA-MB-231 cells xenografted athymic mouse at 60 mg/kg/day, po after 28 days. In kind it is functional, organism-based. In short, it runs like this:
as §2

Test [7] relates to MDA-MB-231. As to the kind of experiment: Antitumor activity against human MDA-MB-231 cells xenografted athymic mouse at 200 mg/kg, po, once a week for 4 weeks. In kind it is functional, organism-based. Details: dose 200 mg/kg. The gist of the method: as §2
Test [8] concerns DU-145. As to the kind of experiment: Antitumor activity against human DU145 cells xenografted athymic mouse at 10 mg/kg/day, po after 25 days. In kind it is functional. The gist of the method:
as §3

Activity calls are given as the source filed them. The calls are words filed in the database; no cut-off is given here.

As to `CC(C)(C)c1cc2c(cc1OS(N)(=O)=O)CC[C@@H]1[C@@H]2CC[C@]2(C)[C@@H](OC(N)=O)CC[C@@H]12`, the GI50 in the test on DU-145 [1] amounted to 13 µM; with MDA-MB-231 [2], 17 µM.
The matching figures for `Cc1cc2c(cc1OS(N)(=O)=O)CC[C@@H]1[C@@H]2CC[C@]2(C)[C@@H](OS(N)(=O)=O)CC[C@@H]12`: 0.38 µM and 0.25 µM.
As to `CCc1cc2c(cc1OS(N)(=O)=O)CC[C@@H]1[C@@H]2CC[C@]2(C)[C@@H](OC(C)=O)CC[C@@H]12`, the GI50 in the test on DU-145 [1] was 1.6 µM. This lies in the single-digit micromolar range.
As to `C[C@]12CC[C@@H]3c4ccc(OS(N)(=O)=O)cc4CC[C@H]3[C@@H]1CC[C@@H]2OS(N)(=O)=O`, the GI50 with DU-145 [1] stood at 11.5 µM; in the test with MDA-MB-231 [2], 18.3 µM.
For the compound `C[C@]12CC[C@@H]3c4ccc(OS(N)(=O)=O)cc4CC[C@H]3[C@@H]1CC[C@@H]2OC(N)=O`, the GI50 with DU-145 [1] was greater than 100 µM; in the test on MDA-MB-231 [2], greater than 100 µM; in the test with MCF7 it was 45 µM. On Steryl-sulfatase, this compound showed an IC50 of 0.04 µM.
As to `CCCCc1cc2c(cc1OS(N)(=O)=O)CC[C@@H]1[C@@H]2CC[C@]2(C)[C@@H](OC(N)=O)CC[C@@H]12`, the figures for the GI50 in the test on DU-145 [1] and in the test with MDA-MB-231 [2] were 15 µM and greater than 100 µM, respectively.
For the compound `COc1cc2c(cc1OS(N)(=O)=O)CC[C@@H]1[C@@H]2CC[C@]2(C)[C@@H](OS(N)(=O)=O)CC[C@@H]12`, the concentration for 50% growth inhibition (GI50) in the test on DU-145 [1] is 0.34 µM; in the test with MDA-MB-231 [2], 0.28 µM.
Regarding `CCCc1cc2c(cc1O)CC[C@@H]1[C@@H]2CC[C@]2(C)[C@@H](O)CC[C@@H]12`, the results for the GI50 in the test on DU-145 [1] and in the test with MDA-MB-231 [2] were 15 µM and 16.6 µM, respectively.
The matching figures for `CCCc1cc2c(cc1OS(N)(=O)=O)CC[C@@H]1[C@@H]2CC[C@]2(C)[C@@H](OC(N)=O)CC[C@@H]12`: 21 µM and 14.5 µM.
The matching figures for `CCCCc1cc2c(cc1OS(N)(=O)=O)CC[C@@H]1[C@@H]2CC[C@]2(C)[C@@H](OC(C)=O)CC[C@@H]12`: 18.4 µM and 21.6 µM.
Take `CCCCc1cc2c(cc1O)CC[C@@H]1[C@@H]2CC[C@]2(C)[C@@H](O)CC[C@@H]12`: the GI50 with DU-145 [1] and with MDA-MB-231 [2] was greater than 100 µM each time.
Regarding `CCCc1cc2c(cc1OS(N)(=O)=O)CC[C@@H]1[C@@H]2CC[C@]2(C)[C@@H](OC(C)=O)CC[C@@H]12`, the GI50 with DU-145 [1] came to 61.3 µM; with MDA-MB-231 [2], 20.4 µM.
Take `CCc1cc2c(cc1OS(N)(=O)=O)CC[C@@H]1[C@@H]2CC[C@]2(C)[C@@H](OC(N)=O)CC[C@@H]12`: the GI50 with DU-145 [1] was 0.22 µM; in the test on MDA-MB-231 [2] it was 0.39 µM; in the test on MCF7 it was 0.64 µM.
In turn, `CC(C)(C)c1cc2c(cc1O)CC[C@@H]1[C@@H]2CC[C@]2(C)[C@@H](O)CC[C@@H]12` showed a GI50 with DU-145 [1] of 24 µM.
For the compound `COc1cc2c(cc1OS(N)(=O)=O)CC[C@@H]1[C@@H]2CC[C@]2(C)[C@@H](OC(N)=O)CC[C@@H]12`, the GI50 in the test with DU-145 [1] was 1.34 µM; in the test with MDA-MB-231 [2] it was 1.15 µM; in the test with MCF7 it was 3.5 µM. The compound also came in with an IC50 at Steryl-sulfatase of 0.52 µM.
In the case of `CCCc1cc2c(cc1OS(N)(=O)=O)CC[C@@H]1[C@@H]2CC[C@]2(C)[C@@H](OS(N)(=O)=O)CC[C@@H]12`, the GI50 in the test on DU-145 [1] was determined as 3.4 µM; in the test with MDA-MB-231 [2], 6.4 µM.
Regarding `CCCCc1cc2c(cc1OS(N)(=O)=O)CC[C@@H]1[C@@H]2CC[C@]2(C)[C@@H](OS(N)(=O)=O)CC[C@@H]12`, the GI50 in the test with DU-145 [1] was found to be 9 µM; in the test on MDA-MB-231 [2] it was 10.7 µM.
Compound `Cc1cc2c(cc1O)CC[C@@H]1[C@@H]2CC[C@]2(C)[C@@H](O)CC[C@@H]12` had a GI50 in the test on DU-145 [1] of 51 µM.
Turning to `CC(C)c1cc2c(cc1OS(N)(=O)=O)CC[C@@H]1[C@@H]2CC[C@]2(C)[C@@H](OS(N)(=O)=O)CC[C@@H]12`, the GI50 with DU-145 [1] is 1.8 µM.
Consider `CCc1cc2c(cc1O)CC[C@@H]1[C@@H]2CC[C@]2(C)[C@@H](O)CC[C@@H]12`, for which the GI50 with DU-145 [1] is 10.3 µM; with MDA-MB-231 [2], 8 µM.
Taken in the same sequence, the figures for `Cc1cc2c(cc1OS(N)(=O)=O)CC[C@@H]1[C@@H]2CC[C@]2(C)[C@@H](OC(N)=O)CC[C@@H]12` were 1.9 µM and 4.7 µM.
Consider `CCc1cc2c(cc1OS(N)(=O)=O)CC[C@@H]1[C@@H]2CC[C@]2(C)[C@@H](OS(N)(=O)=O)CC[C@@H]12`, for which the GI50 in the test on DU-145 [1] and with MDA-MB-231 [2] was 0.21 µM in each case. Moreover, the result with MDA-MB-231 [3], with MDA-MB-231 [6] and with MDA-MB-231 [7] was Active. The Activity in the test with DU-145 [4] was determined as 65%; in the test with DU-145 [5], 27%; in the test on DU-145 [8], 24%.
In turn, `CC(C)(C)c1cc2c(cc1OS(N)(=O)=O)CC[C@@H]1[C@@H]2CC[C@]2(C)[C@@H](OS(N)(=O)=O)CC[C@@H]12` returned a GI50 in the test with DU-145 [1] greater than 10 µM.
Turning to `COc1cc2c(cc1O)CC[C@@H]1[C@@H]2CC[C@]2(C)[C@@H](O)CC[C@@H]12` [2-METHOXYESTRADIOL], the GI50 in the test on MDA-MB-231 [2] is 0.94 µM.
For the compound `CC(C)c1cc2c(cc1OS(N)(=O)=O)CC[C@@H]1[C@@H]2CC[C@]2(C)[C@@H](OC(N)=O)CC[C@@H]12`, the GI50 came to 2.4 µM with DU-145 [1] and 3.4 µM with MDA-MB-231 [2].
`CC(C)c1cc2c(cc1O)CC[C@@H]1[C@@H]2CC[C@]2(C)[C@@H](O)CC[C@@H]12` returned a GI50 in the test on DU-145 [1] of 23 µM.
